Consider 5 molecules from ChEMBL document CHEMBL1137338, “Effects of substitution on 9-(3-bromo-4-fluorophenyl)-5,9-dihydro-3H,4H-2,6-dioxa-4- azacyclopenta[b]naphthalene-1,8-dione, a dihydropyridine ATP-sensitive potassium channel opener” (J Med Chem, 2006).

SMILES strings stand for the structures.

One may read the EC50 as the concentration at which the effect is half-maximal.

In assay [1] the target is T1, Sulfonylurea receptor 2, Kir6.2 (Homo sapiens, UniProt O60706+Q14654). The assay can be described thus: (§1) Ability to open human urinary bladder Kir6.2 channel containing SUR2B in Ltk cells by FLIPR assay. It is filed as functional, cell-based. In short, it runs like this: (§2)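 Ltk- cells stably transfected with the Kir6.2/SUR2B exon 17- splice variant. Membrane potential was followed with DiBAC dye in a 96-well cell-based kinetic fluorescence (FLIPR) assay. The highest concentration tested was 10 µM. Each compound's maximal fluorescence response was expressed as % of the response to the reference opener.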

The target of assay [2] is T1, Sulfonylurea receptor 2, Kir6.2. The assay can be described thus: Activity against pig bladder KATP channel opening assessed as ability to relax spontaneous bladder contraction. Type of assay: functional, Sus scrofa. The settings on record: target entry is the homologue from another species. An outline of the steps: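 Spontaneously contracting detrusor strips were taken from near the trigonal region of Landrace pig bladder. Increasing concentrations of test agent were applied, and the reduction in area under the curve (AUC) of the spontaneous contractions was measured.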

Assay [3] has the same target. The assay can be described thus: (§3) Activity against pig bladder KATP channel opening assessed as ability to relax field-stimulated pig detrusor. It is filed as functional, Sus scrofa. The settings on record: target entry is the homologue from another species.
The target in assay [4] is T2, Sulfonylurea receptor 2, Kir6.2 (Homo sapiens) (UniProt Q14654+O60706). Description: Ability to open human urinary bladder Kir6.2 containing SUR2B in Ltk cells by FLIPR assay relative to P1075. Type of assay: functional, cell-based. In short, it runs like this:
as §2

Assay [5] has as its target T2, Sulfonylurea receptor 2, Kir6.2 (Homo sapiens). Description: Activity against pig bladder KATP channel opening assessed as ability to relax spontaneous bladder contraction relative to P1075. As to conditions: Sus scrofa; target entry is the homologue from another species. It is filed as functional.
Assay [6] has the same target. The assay can be described thus: Activity against pig bladder KATP channel opening assessed as ability to relax field-stimulated pig detrusor relative to P1075. It is filed as functional. The settings on record: Sus scrofa; target entry is the homologue from another species.
For assay [7] the target is unchanged. The description is as §1. As to conditions: filed as partial agonist. Type of assay: functional, cell-based. An outline of the steps: as §2
Assay [8] shares this target. The assay is described as §3. Type of assay: functional. The settings on record: Sus scrofa; filed as agonist; target entry is the homologue from another species.
Assay [9] has as its system Rattus norvegicus. Description: Activity against volume-induced reflex neurogenic bladder contraction in urethral ligated rat measured as reduction in MAP at 1 umol/kg, iv. Also noted: scale not given: the % may be the effect or the level left. Type of assay: functional, Urinary bladder.
Assay [10] relates to Rattus norvegicus. The assay can be described thus: Activity against volume-induced reflex neurogenic bladder contraction in urethral ligated rat measured as reduction in MAP at 3 umol/kg, iv. Type of assay: functional, Urinary bladder. On the set-up: scale not given: the % may be the effect or the level left.
Assay [11] concerns Rattus norvegicus. Description: Activity against volume-induced reflex neurogenic bladder contraction in urethral ligated rat measured as reduction in AUC at 3 umol/kg, iv. It is filed as functional, Urinary bladder. On the set-up: scale not given: the % may be the effect or the level left.
The test system of assay [12] is Rattus norvegicus. Description: Activity against spontaneous myogenic bladder contraction in partial outlet obstructed rat measured as reduction in AUC at 1 umol/kg, iv. It is filed as functional. On the set-up: scale not given: the % may be the effect or the level left.
Assay [13] deals with Rattus norvegicus. Description: Activity against spontaneous myogenic bladder contraction in partial outlet obstructed rat measured as reduction in MAP at 1 umol/kg, iv. Also noted: scale not given: the % may be the effect or the level left. Type of assay: functional.
Assay [14] concerns Rattus norvegicus. The assay can be described thus: Activity against spontaneous myogenic bladder contraction in partial outlet obstructed rat measured as reduction in AUC at 0.1 umol/kg, iv. On the set-up: scale not given: the % may be the effect or the level left. It is filed as functional.
Assay [15] relates to Rattus norvegicus. Description: Activity against spontaneous myogenic bladder contraction in partial outlet obstructed rat measured as reduction in AUC at 0.3 umol/kg, iv. It is filed as functional. On the set-up: scale not given: the % may be the effect or the level left.
Assay [16] has as its system Rattus norvegicus. The assay can be described thus: Activity against spontaneous myogenic bladder contraction in partial outlet obstructed rat measured as reduction in MAP at 0.3 umol/kg, iv. On the set-up: scale not given: the % may be the effect or the level left. Type of assay: functional.
Assay [17] has as its system Rattus norvegicus. The assay can be described thus: Activity against volume-induced reflex neurogenic bladder contraction in urethral ligated rat measured as reduction in MAP at 0.3 umol/kg, iv. Type of assay: functional, Urinary bladder. On the set-up: scale not given: the % may be the effect or the level left.
The subject of assay [18] is Rattus norvegicus. The assay can be described thus: Activity against volume-induced reflex neurogenic bladder contraction in urethral ligated rat measured as reduction in AUC at 0.3 umol/kg, iv. It is filed as functional, Urinary bladder. Also noted: scale not given: the % may be the effect or the level left.
Assay [19] has as its system Rattus norvegicus. The assay can be described thus: Activity against spontaneous myogenic bladder contraction in partial outlet obstructed rat measured as reduction in AUC at 0.03 umol/kg, iv. Type of assay: functional. On the set-up: scale not given: the % may be the effect or the level left.
The subject of assay [20] is Rattus norvegicus. The assay can be described thus: Activity against spontaneous myogenic bladder contraction in partial outlet obstructed rat measured as reduction in MAP at 0.1 umol/kg, iv. It is filed as functional. On the set-up: scale not given: the % may be the effect or the level left.
Assay [21] concerns Rattus norvegicus. The assay can be described thus: Activity against volume-induced reflex neurogenic bladder contraction in urethral ligated rat measured as reduction in AUC at 1 umol/kg, iv. It is filed as functional, Urinary bladder. On the set-up: scale not given: the % may be the effect or the level left.
The test system of assay [22] is Rattus norvegicus. Description: Activity against spontaneous myogenic bladder contraction in partial outlet obstructed rat measured as reduction in MAP at 0.03 umol/kg, iv. Type of assay: functional. Also noted: scale not given: the % may be the effect or the level left.

T1 sequence (Q14654 whole entry, canonical isoform): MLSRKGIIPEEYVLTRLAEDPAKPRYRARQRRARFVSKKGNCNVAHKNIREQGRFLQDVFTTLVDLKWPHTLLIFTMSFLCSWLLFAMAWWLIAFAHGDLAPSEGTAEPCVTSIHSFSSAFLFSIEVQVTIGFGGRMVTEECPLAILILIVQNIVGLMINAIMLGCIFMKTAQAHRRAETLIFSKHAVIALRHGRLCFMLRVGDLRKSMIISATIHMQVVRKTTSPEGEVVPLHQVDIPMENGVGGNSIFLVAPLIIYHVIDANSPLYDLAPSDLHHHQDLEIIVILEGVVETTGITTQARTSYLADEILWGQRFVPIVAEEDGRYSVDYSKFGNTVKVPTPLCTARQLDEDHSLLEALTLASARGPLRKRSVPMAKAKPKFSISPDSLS
T1 sequence (O60706 whole entry, canonical isoform): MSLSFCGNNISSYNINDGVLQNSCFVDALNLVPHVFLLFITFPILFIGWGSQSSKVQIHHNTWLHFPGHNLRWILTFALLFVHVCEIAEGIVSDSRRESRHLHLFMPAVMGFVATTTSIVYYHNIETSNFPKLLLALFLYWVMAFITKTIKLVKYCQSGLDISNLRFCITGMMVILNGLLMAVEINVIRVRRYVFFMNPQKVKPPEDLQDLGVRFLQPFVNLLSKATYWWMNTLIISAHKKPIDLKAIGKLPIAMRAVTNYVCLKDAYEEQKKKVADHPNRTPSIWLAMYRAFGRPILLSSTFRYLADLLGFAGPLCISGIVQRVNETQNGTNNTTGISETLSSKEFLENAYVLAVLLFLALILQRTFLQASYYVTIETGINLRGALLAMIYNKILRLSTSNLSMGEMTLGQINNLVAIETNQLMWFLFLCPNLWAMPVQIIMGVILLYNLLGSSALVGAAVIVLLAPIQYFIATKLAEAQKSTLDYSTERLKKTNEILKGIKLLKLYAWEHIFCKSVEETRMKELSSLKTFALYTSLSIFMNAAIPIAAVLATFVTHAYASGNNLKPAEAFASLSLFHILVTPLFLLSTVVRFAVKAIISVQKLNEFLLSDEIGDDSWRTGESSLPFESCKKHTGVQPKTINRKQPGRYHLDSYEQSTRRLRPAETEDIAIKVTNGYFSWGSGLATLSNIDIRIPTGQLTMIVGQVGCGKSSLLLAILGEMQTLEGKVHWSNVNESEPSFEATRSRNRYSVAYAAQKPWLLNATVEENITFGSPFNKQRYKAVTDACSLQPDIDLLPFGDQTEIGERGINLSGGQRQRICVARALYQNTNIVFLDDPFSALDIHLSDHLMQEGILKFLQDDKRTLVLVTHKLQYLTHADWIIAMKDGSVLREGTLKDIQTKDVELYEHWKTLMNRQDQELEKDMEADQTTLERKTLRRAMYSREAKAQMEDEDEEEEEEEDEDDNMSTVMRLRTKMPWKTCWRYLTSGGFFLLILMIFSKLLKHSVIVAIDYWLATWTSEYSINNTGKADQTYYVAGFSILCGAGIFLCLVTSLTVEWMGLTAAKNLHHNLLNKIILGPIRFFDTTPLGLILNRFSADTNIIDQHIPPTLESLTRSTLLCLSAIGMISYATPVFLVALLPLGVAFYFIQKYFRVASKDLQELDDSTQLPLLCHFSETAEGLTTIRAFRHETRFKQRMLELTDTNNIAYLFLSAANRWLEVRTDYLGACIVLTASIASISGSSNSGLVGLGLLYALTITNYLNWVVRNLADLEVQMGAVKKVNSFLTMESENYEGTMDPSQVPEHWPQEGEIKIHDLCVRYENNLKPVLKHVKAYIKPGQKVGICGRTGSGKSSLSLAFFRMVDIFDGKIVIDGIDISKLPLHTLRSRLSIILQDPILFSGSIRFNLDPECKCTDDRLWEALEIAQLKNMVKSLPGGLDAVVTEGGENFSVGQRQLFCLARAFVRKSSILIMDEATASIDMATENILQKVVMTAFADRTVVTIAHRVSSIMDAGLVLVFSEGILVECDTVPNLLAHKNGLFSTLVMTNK

For the molecule `CCc1cc(C#N)ccc1Nc1c(N[C@H](C)C(C)(C)C)c(=O)c1=O`, the figures for the half-maximal effective concentration (EC50) in [1], in assay [2] and in [3] were 2340 nM, 102 nM and 676 nM, respectively. Also, the Efficacy worked out at 71% in [4], 100% in assay [5] and 94% in assay [6].
`CCC[C@H]1OC(O)=C2C1=NC1=C(C(=O)COC1)[C@H]2c1ccc(F)c(Br)c1` (racemic): the results for the Activity entry in assay [7] and in assay [8] were “Partial agonist” and “Agonist”, respectively. In addition, the Efficacy in assay [4] worked out at 36%; in assay [6], 90%.
Take `CC[C@H]1OC(O)=C2C1=NC1=C(C(=O)COC1)[C@H]2c1ccc(F)c(Br)c1` (racemic): the Activity entry was “Partial agonist” in assay [7] and “Agonist” in [8]. Moreover, the Efficacy in assay [4] amounted to 40%; in assay [6], 88%.
For `CC[C@H]1OC(O)=C2C1=NC1=C(C(=O)CSC1)[C@H]2c1ccc(F)c(Br)c1` (relative stereo) the same measures were “Partial agonist”, “Agonist”, 15% and 100%.
With `CCC[C@H]1OC(O)=C2C1=NC1=C(C(=O)COC1)[C@H]2c1ccc(F)c(Br)c1` (stereo in doubt; 23b), the Activity in the assay with Rattus norvegicus [9] came out at 43.8%; in the assay with Rattus norvegicus [10], 49.7%; in the assay on Rattus norvegicus [11], 37.4%; in the assay on Rattus norvegicus [12], 93.1%; in the assay with Rattus norvegicus [13] it was 40.7%; in the assay on Rattus norvegicus [14] it was 19.1%. Moreover, the Activity is 46.7% with Rattus norvegicus [15]; 23.6% in the assay on Rattus norvegicus [16]; 22.6% with Rattus norvegicus [17]; 16% in the assay on Rattus norvegicus [18]; 4.2% with Rattus norvegicus [19]; 9.6% in the assay on Rattus norvegicus [20]. The Activity in the assay with Rattus norvegicus [21] came to 31.9%; with Rattus norvegicus [22], 5.1%. For the same molecule, the EC50 is 27.5 nM in assay [1], 28.8 nM in [2] and 513 nM in assay [3].
